# Tests used:
# Staphylococcus aureus = assay: Antibacterial activity against Staphylococcus aureus assessed as inhibition of microbial growth incubated for 18 to 22 hrs by broth microdilution method; assay type: functional
# Summary of the method: (§1)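 Broth microdilution in Mueller-Hinton II broth following NCCLS recommendations; compounds dissolved in DMSO.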
# Staphylococcus warneri = assay: Antibacterial activity against Staphylococcus warneri assessed as inhibition of microbial growth incubated for 18 to 22 hrs by broth microdilution method; assay type: functional; summary of the method: as §1
# Enterococcus faecalis = assay: Antibacterial activity against Streptococcus faecalis assessed as inhibition of microbial growth incubated for 18 to 22 hrs by broth microdilution method; assay type: functional; summary of the method: as §1
# Escherichia coli = assay: Antibacterial activity against Escherichia coli assessed as inhibition of microbial growth incubated for 18 to 22 hrs by broth microdilution method; assay type: functional; summary of the method: as §1
# Proteus mirabilis = assay: Antibacterial activity against Proteus mirabilis assessed as inhibition of microbial growth incubated for 18 to 22 hrs by broth microdilution method; assay type: functional; summary of the method: as §1
# Enterobacter = assay: Antibacterial activity against Enterobacter spp. assessed as inhibition of microbial growth incubated for 18 to 22 hrs by broth microdilution method; assay type: functional; summary of the method: as §1
# Klebsiella oxytoca = assay: Antibacterial activity against Klebsiella oxytoca assessed as inhibition of microbial growth incubated for 18 to 22 hrs by broth microdilution method; assay type: functional; summary of the method: as §1
# Candida albicans = assay: Antifungal activity against Candida albicans clinical isolates assessed as inhibition of microbial growth incubated for 24 hrs by broth microdilution method; assay type: functional
# Summary of the method: (§2)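 Twenty-two clinical Candida isolates (8 C. albicans, 4 C. glabrata, 3 C. tropicalis, 3 C. krusei, 2 C. parapsilosis, 2 C. sake) were identified by colony morphology and biochemistry and subcultured at 35 °C for purity. Compounds were dissolved in DMSO and tested by broth microdilution in Sabouraud dextrose broth per NCCLS/CLSI/EUCAST guidance. Values are geometric mean MIC per species (µg/mL).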
# Nakaseomyces glabratus = assay: Antifungal activity against Candida glabrata clinical isolates assessed as inhibition of microbial growth incubated for 24 hrs by broth microdilution method; assay type: functional; summary of the method: as §2
# Candida tropicalis = assay: Antifungal activity against Candida tropicalis clinical isolates assessed as inhibition of microbial growth incubated for 24 hrs by broth microdilution method; assay type: functional; summary of the method: as §2
# Pichia kudriavzevii = assay: Antifungal activity against Candida krusei clinical isolates assessed as inhibition of microbial growth incubated for 24 hrs by broth microdilution method; assay type: functional; summary of the method: as §2
# Candida parapsilosis = assay: Antifungal activity against Candida parapsilosis clinical isolates assessed as inhibition of microbial growth incubated for 24 hrs by broth microdilution method; assay type: functional; conditions: Lodderomyces parapsilosis; summary of the method: as §2
# [Candida] sake = Antifungal activity against Candida sake clinical isolates assessed as inhibition of microbial growth incubated for 24 hrs by broth microdilution method; assay type: functional; conditions: Fermentozyma sake; summary of the method: as §2
# [1] = tested on: Streptococcus alpha-hemolyticus (Streptococcus sp.); assay: Antibacterial activity against Streptococcus Streptococcus alpha hemolyticus assessed as inhibition of microbial growth incubated for 18 to 22 hrs by broth microdilution method
SMILES,MIC (Staphylococcus aureus) [µg/mL],MIC (Staphylococcus warneri) [µg/mL],MIC (Enterococcus faecalis) [µg/mL],MIC (Escherichia coli) [µg/mL],MIC (Proteus mirabilis) [µg/mL],MIC (Enterobacter) [µg/mL],MIC (Klebsiella oxytoca) [µg/mL],MIC (Candida albicans) [µg/mL],MIC (Nakaseomyces glabratus) [µg/mL],MIC (Candida tropicalis) [µg/mL],MIC (Pichia kudriavzevii) [µg/mL],MIC (Candida parapsilosis) [µg/mL],MIC ([Candida] sake) [µg/mL],MIC [1] [µg/mL]
O=C1CS/C(=N/N=C\c2cccc3ccccc23)N1Cc1ccccc1,≥ 256,≥ 256,≥ 256,≥ 256,≥ 256,≥ 256,≥ 256,8,8,16,16,16,16,
C/C(=N/N=C1/SCC(=O)N1Cc1ccccc1)c1ccncc1,≥ 256,≥ 256,≥ 256,≥ 256,≥ 256,≥ 256,≥ 256,8,16,32,2,32,32,
CCC/C(CC)=N\N=C1/NC(=O)CS1,≥ 256,≥ 256,≥ 256,≥ 256,≥ 256,≥ 256,≥ 256,2,2,16,2,4,2,≥ 256
C/C(=N/N=C1/SCC(=O)N1Cc1ccccc1)c1ccc2ccc3ccccc3c2c1,≥ 256,≥ 256,≥ 256,≥ 256,≥ 256,≥ 256,≥ 256,2,2,2,4,2,8,
C/C(=N/N=C1/SCC(=O)N1Cc1ccccc1)c1c[nH]c2ccccc12,≥ 256,≥ 256,≥ 256,≥ 256,≥ 256,≥ 256,≥ 256,8,4,16,4,32,8,
C/C(=N\N=C1\SCC(=O)N1Cc1ccccc1)c1cc2ccccc2o1,≥ 256,≥ 256,≥ 256,≥ 256,≥ 256,≥ 256,≥ 256,4,4,32,16,32,4,
O=C1CS/C(=N/N=C\c2cccnc2)N1Cc1ccccc1,≥ 256,≥ 256,≥ 256,≥ 256,≥ 256,≥ 256,≥ 256,256,256,256,256,256,256,
C/C(=N/N=C1/SCC(=O)N1Cc1ccccc1)c1ccc2c(c1)OCCO2,≥ 256,≥ 256,≥ 256,≥ 256,≥ 256,≥ 256,≥ 256,2,8,2,4,2,8,
C/C(=N/N=C1/SCC(=O)N1Cc1ccccc1)c1cc2ccccc2oc1=O,≥ 256,≥ 256,≥ 256,≥ 256,≥ 256,≥ 256,≥ 256,256,32,256,128,128,128,
CCCC/C(C)=N\N=C1/NC(=O)CS1,≥ 256,≥ 256,≥ 256,≥ 256,≥ 256,≥ 256,≥ 256,2,2,32,2,4,2,≥ 256
C/C(=N/N=C1/SCC(=O)N1Cc1ccccc1)c1ccccn1,≥ 256,≥ 256,≥ 256,≥ 256,≥ 256,≥ 256,≥ 256,256,16,28,256,256,256,
CC(C)(O/N=C(\C(=O)N[C@@H]1C(=O)N2C(C(=O)[O-])=C(C[n+]3ccccc3)CS[C@H]12)c1csc(N)n1)C(=O)O [CEFTAZIDIME],8,8,8,8,8,8,8,,,,,,,8
